Measurements of several laboratories.
Compare with care: the assays were run in different laboratories.
CYP1A1: Cytochrome P450 1A1 (CYP1A1, Homo sapiens, UniProt P04798)
BCL2L2: Bcl-2-like protein 2 (BCL2L2, Homo sapiens, UniProt Q92843)
Enoyl-[acyl-carrier-protein] reductase [NADPH] FabI: Enoyl-[acyl-carrier-protein] reductase [NADPH] FabI (Staphylococcus aureus, UniProt Q6GI75)

Structure (SMILES) | target | test | conditions | Ki [nM]
O=C(O)CCC(NC(=O)NC(CCCCNC(=O)CCCCCCC(=O)NC(CCCCNC(=O)CN1CCN(CC(=O)O)CCN(CC(=O)O)CCN(CC(=O)O)CC1)C(=O)OCc1ccccc1)C(=O)O)C(=O)O (stereo not drawn) | Glutamate carboxypeptidase 2 (FOLH1, Homo sapiens, UniProt Q04609) | enzyme activity, inhibitor, fluorescence |  | 2.9
CCn1c(-c2nc3cc(C(=O)N4CCC[C@@H](N)C4)cc(OC)c3n2C)cc2cccnc21 | Protein-arginine deiminase type-1 (PADI1, Homo sapiens, UniProt Q9ULC6) | enzyme activity, inhibitor |  | 570000
C#Cc1ccc2c(=O)cc(-c3ccccc3)oc2c1 | CYP1A1 | enzyme activity, inhibitor, fluorescence | 6 min, pH 7.6 | 24
C[C@H]1Oc2cc(cnc2N)-c2c(nn(C)c2C#N)CN(C)C(=O)c2ccc(F)cc21 | Dual specificity mitogen-activated protein kinase kinase 1 (MAP2K1, Homo sapiens, UniProt Q02750) | cell-free assay | lysate | 128
CC[C@H](C)[C@H](NC(=O)[C@H](CCC(=O)O)NC(=O)[C@H](CC(=O)O)NC(=O)CNC(=O)[C@H](CC(C)C)NC(=O)[C@H](CCCNC(=N)N)NC(=O)[C@H](CCC(N)=O)NC(=O)[C@H](CC(C)C)NC(=O)[C@H](CO)NC(=O)[C@H](CCC(N)=O)NC(=O)[C@@H](NC(=O)[C@H](CC(C)C)NC(=O)[C@H](Cc1c[nH]c2ccccc12)NC(=O)[C@@H](NC(=O)[C@H](CCC(=O)O)NC(=O)[C@@H]1CCCN1C(=O)[C@H](CCCNC(=N)N)NC(C)=O)[C@@H](C)CC)[C@@H](C)O)C(=O)N[C@@H](CC(N)=O)C(=O)N[C@@H](C)C(=O)N[C@@H](Cc1ccc(O)cc1)C(=O)N[C@@H](Cc1ccc(O)cc1)C(=O)N[C@@H](C)C(=O)N[C@@H](CCCNC(=N)N)C(N)=O | BCL2L2 | ligand displacement, FP |  | 360
CCc1cc(O)c(Oc2ccccc2)cc1F | Enoyl-[acyl-carrier-protein] reductase [NADPH] FabI | enzyme activity, inhibitor |  | 0.09
CC[C@H](NC(=O)[C@H](CS(=O)(=O)CC1CC1)N[C@@H](c1ccc(F)cc1)C(F)(F)F)C(=O)C(=O)NC1CC1 | Cathepsin S (Ctss, Mus musculus, UniProt O70370) | enzyme activity, inhibitor |  | 0.04
NCCCC[C@H](NC(=O)[C@@H]1CCCN1C(=O)[C@@H]1CSSC[C@H](N)C(=O)N[C@@H](Cc2ccc(O)cc2)C(=O)N[C@@H](Cc2ccccc2)C(=O)N[C@@H](CCC(N)=O)C(=O)N[C@@H](CC(N)=O)C(=O)N1)C(=O)NCC(N)=O | Vasopressin V1a receptor (AVPR1A, Homo sapiens, UniProt P37288) | ligand displacement, radioligand | cell membranes | 1.8
N#Cc1cc(Br)ccc1Oc1ccc(Cl)cc1O | Enoyl-[acyl-carrier-protein] reductase [NADPH] FabI | enzyme activity, inhibitor |  | 0.17
C#Cc1ccc(-c2cc(=O)c3ccccc3o2)cc1 | CYP1A1 | enzyme activity, inhibitor, fluorescence | 6 min, pH 7.6 | 39
CC[C@H](C)[C@H](NC(=O)[C@H](CCC(=O)O)NC(=O)[C@H](CC(=O)O)NC(=O)CNC(=O)[C@H](CC(C)C)NC(=O)[C@H](CCCNC(=N)N)NC(=O)[C@H](CCCNC(=N)N)NC(=O)[C@H](CC(C)C)NC(=O)CNC(=O)[C@H](CCC(N)=O)NC(=O)[C@@H](NC(=O)[C@H](CCSC)NC(=O)[C@H](Cc1c[nH]c2ccccc12)NC(=O)[C@@H](NC(=O)[C@H](CCC(=O)O)NC(=O)[C@@H]1CCCN1C(=O)[C@H](CCCNC(=N)N)NC(C)=O)[C@@H](C)CC)[C@@H](C)O)C(=O)N[C@@H](CC(N)=O)C(=O)N[C@@H](C)C(=O)N[C@@H](Cc1ccc(O)cc1)C(=O)N[C@@H](Cc1ccc(O)cc1)C(=O)N[C@@H](C)C(=O)N[C@@H](CCCNC(=N)N)C(N)=O | BCL2L2 | ligand displacement, FP |  | 1500
COc1cc(O)c(CC=C(C)C)c(O)c1C(=O)/C=C/c1ccc(O)cc1 | CYP1A1 | enzyme activity, inhibitor, fluorescence | 15 min, pH 7.4 | 110
